# Where two headings read alike, the source gives them in different places.
# Key:
# rat M4 mAChR = molecular target: T1, rat M4 mAChR (Rattus norvegicus, UniProt P08485); assay type: cell-based; settings: for EC50: potentiation of an EC20 concentration of ACh
# T1 sequence (P08485 1-478): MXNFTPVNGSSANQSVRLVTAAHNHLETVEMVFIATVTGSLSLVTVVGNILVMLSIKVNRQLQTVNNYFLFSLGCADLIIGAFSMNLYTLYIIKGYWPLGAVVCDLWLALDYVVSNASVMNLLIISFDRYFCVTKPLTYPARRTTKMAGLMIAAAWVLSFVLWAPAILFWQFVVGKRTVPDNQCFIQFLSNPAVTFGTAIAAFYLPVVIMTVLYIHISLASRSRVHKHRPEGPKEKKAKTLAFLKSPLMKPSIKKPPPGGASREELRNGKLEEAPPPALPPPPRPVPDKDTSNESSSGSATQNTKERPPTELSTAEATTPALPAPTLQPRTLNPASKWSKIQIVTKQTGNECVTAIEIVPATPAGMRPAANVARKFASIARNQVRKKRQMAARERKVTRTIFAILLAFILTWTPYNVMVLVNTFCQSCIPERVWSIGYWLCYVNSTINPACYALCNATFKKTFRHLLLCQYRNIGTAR
# [1] = tested on: amphetamine-induced hyperlocomotion in rats; experiment: Amphetamine-induced hyperlocomotion; assay type: in vivo, rat; settings: 56.6 mg/kg i.p., 30-min pretreatment; 1 mg/kg s.c. amphetamine; 60 min
# log P = assay type: physicochemical
# panel of 16 GPCRs = experiment: Millipore GPCR Profiler functional panel; assay type: cell-based
# Outline: (§1)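 Outsourced functional screening paradigm covering 16 GPCRs, chosen as family A subtypes among the closest relatives of mAChRs. Test compound was assessed for agonist, antagonist and allosteric potentiator activity by its effect on full concentration-response curves of each receptor's agonist.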
# [2] = Brain and plasma exposure pharmacokinetic profiling; assay type: in vivo, rat; settings: male rats, 56.6 mg/kg i.p.; mean ± S.E.M., n = 3
# Outline: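 Male Sprague-Dawley rats (225–250 g), fasted overnight. Test compound dissolved at 56.6 mg/ml in 10% Tween 80/water, pH ~7.0 (1 N NaOH), sonicated, and given at 56.6 mg/kg i.p. Brain and trunk plasma taken at 0.5, 1, 2 and 4 h, three rats per time point. Brain homogenized in acetonitrile/methanol and plasma precipitated with acidified acetonitrile, both with internal standard. Analyzed by positive-ESI LC-MS-MS, linear 50 ng/ml–100 µg/ml. AUC0-∞ by trapezoidal method.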
# serotonin 2B receptor = serotonin 2B receptor (Homo sapiens, UniProt P41595); experiment: Millipore GPCR Profiler functional screen, serotonin 2B receptor; assay type: cell-based; settings: full agonist CRC
# Outline: as §1
# [3] = tested on: panel of 68 discrete GPCRs, ion channels, transporters, and enzymes; experiment: MDS Pharma LeadProfiling Screen radioligand binding panel; settings: 10 µM; for VU0152099 with the single exception of GABAA receptors
# [4] = Formulation into homogeneous dosing solution; assay type: physicochemical; settings: vehicles acceptable for in vivo studies
# Outline: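 Test compound was jet-milled to uniform nanoparticles before vehicle formulation. It was then dissolved at 56.6 mg/ml in 10% Tween 80 in double-deionized water, with pH adjusted to about 7.0 using 1 N NaOH. The mixture was sonicated until a uniform homogeneous solution formed, for intraperitoneal dosing.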
# M2 mAChR = molecular target: T2, M2 mAChR (Homo sapiens, UniProt P08172); experiment: Calcium mobilization selectivity assay, CHO K1 cells expressing M2-Gqi5; assay type: cell-based; settings: 30 µM compound
# T2 sequence (P08172 1-466): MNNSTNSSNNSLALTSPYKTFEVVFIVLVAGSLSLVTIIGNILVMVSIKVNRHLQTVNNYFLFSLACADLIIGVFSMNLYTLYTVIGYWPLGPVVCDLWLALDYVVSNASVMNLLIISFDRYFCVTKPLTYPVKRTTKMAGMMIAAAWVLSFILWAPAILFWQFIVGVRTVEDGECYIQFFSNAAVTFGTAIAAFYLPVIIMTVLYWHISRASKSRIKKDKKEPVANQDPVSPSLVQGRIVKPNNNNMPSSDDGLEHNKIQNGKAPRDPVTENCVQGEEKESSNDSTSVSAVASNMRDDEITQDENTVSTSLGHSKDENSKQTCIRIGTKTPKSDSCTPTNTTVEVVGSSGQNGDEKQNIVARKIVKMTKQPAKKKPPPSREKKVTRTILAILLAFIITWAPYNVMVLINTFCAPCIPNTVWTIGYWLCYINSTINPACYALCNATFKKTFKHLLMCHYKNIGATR
# Outline: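 CHO K1 cells stably co-expressing human M2 and chimeric Gqi5, grown with 500 µg/ml hygromycin B. Seeded 60,000 cells/well and kept overnight in antibiotic-free medium at 37°C/5% CO2. Loaded with 2 µM Fluo-4 AM for 45 min at 37°C in HBSS/HEPES/probenecid buffer, pH 7.4. […] Three independent experiments.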
# M5 mAChR = molecular target: T3, M5 mAChR (Homo sapiens, UniProt P08912); experiment: Calcium mobilization selectivity assay, CHO K1 cells expressing M5; assay type: cell-based; settings: 30 µM compound
# T3 sequence (P08912 1-532): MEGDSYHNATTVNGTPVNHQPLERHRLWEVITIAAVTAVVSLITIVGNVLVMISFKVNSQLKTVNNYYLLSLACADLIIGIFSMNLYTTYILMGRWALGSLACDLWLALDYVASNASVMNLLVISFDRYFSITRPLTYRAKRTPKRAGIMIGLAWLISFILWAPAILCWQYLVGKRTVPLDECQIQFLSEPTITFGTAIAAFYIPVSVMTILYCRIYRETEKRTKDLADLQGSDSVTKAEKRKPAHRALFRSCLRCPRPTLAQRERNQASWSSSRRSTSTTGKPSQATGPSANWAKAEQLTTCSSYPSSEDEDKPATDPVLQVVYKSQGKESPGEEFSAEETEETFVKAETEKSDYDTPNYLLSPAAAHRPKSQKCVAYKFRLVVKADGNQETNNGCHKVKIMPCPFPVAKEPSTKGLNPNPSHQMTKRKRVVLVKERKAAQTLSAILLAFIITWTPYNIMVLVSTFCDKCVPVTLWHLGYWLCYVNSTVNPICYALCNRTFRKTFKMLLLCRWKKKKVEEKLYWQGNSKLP
# Outline: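 CHO K1 cells stably expressing rat M1 or human M3 or M5, coupled through endogenous Gq. Seeded 50,000 cells/well and held overnight in antibiotic-free medium at 37°C/5% CO2. Loaded with 2 µM Fluo-4 AM for 45 min at 37°C in HBSS/20 mM HEPES/2.5 mM probenecid, pH 7.4. […] Three independent experiments.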
# serotonin 2B receptor, sequence (P41595 whole entry): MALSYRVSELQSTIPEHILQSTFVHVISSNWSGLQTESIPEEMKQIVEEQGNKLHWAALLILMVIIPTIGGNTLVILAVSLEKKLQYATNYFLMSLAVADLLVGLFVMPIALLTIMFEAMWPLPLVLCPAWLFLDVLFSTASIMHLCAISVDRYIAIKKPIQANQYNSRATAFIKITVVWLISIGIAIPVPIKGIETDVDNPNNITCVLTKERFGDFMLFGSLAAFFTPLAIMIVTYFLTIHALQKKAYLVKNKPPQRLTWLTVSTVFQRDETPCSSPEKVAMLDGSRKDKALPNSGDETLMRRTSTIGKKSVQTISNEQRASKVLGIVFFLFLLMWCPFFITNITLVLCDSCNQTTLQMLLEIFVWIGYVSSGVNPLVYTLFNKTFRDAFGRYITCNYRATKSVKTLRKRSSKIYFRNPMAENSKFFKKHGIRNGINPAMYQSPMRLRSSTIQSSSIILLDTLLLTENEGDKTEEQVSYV
smiles,measurement,setting,value
"Cc1cc(C)c2c(N)c(C(=O)NCc3ccc4c(c3)OCO4)sc2n1 [VU0152099, 3-amino-N-(benzo[d][1,3]dioxol-5-ylmethyl)-4,6-dimethylthieno[2,3-b]pyridine carboxamide]",maximal leftward shift of the ACh CRC,rat M4 mAChR; 30 µM compound,30 fold
same,response in the absence of an ACh EC20 (agonist activity),rat M4 mAChR; compound alone,neither VU0152099 nor VU0152100 elicited a response
same,Rat M4 Ach -Fold Shift,"rat M4 mAChR; leftward shift of ACh CRC, average of at least three determinations",29.7 fold
same,EC50,rat M4 mAChR; read-out: M4 PAM activity EC50,403 nM
same,EC50,"rat M4 mAChR; read-out: Rat M4 EC50, average of at least three determinations",400 nM
same,effect on amphetamine-induced hyperlocomotion,[1],produced robust decreases in amphetamine-induced hyperlocomotion
same,log P,log P,3.65
same,"agonist activity, compound alone",panel of 16 GPCRs; data not shown,no agonist activity at any receptor studied
same,allosteric potentiator activity at the other GPCR subtypes,panel of 16 GPCRs; full agonist CRCs,had no allosteric potentiator activity at any of the other GPCR subtypes tested
same,AUC brain / AUC plasma,[2],0.39 ± 0.01
same,Mean AUC (0-∞) brain,[2],4751.80 ± 666.17 ng·h/g
same,Mean AUC(0-∞) plasma,[2],11928.00 ± 1472.36 ng·h/mL
same,t1/2 brain,[2],1.25 ± 0.023 h
same,t1/2 plasma,[2],1.66 ± 0.39 h
same,antagonist activity at serotonin 2B receptor,serotonin 2B receptor,weak antagonist activity at serotonin 2B receptor
same,"displacement of binding, all targets tested",[3],less than 50%
same,formulation into homogeneous dosing solution,[4],afforded homogeneous dosing solutions in multiple vehicles acceptable for in vivo studies
same,shift in the ACh CRC at M2-Gqi5,M2 mAChR,No shift in the ACh CRC was observed
same,shift in the ACh CRC at M5,M5 mAChR,No shift in the ACh CRC was observed

# Reference: publication PMC2745822 (The Journal of pharmacology and experimental therapeutics, 2008)
